Screening data from PubChem BioAssay.
Sampled rows, rich in hits. Any-hit rate of the full collection: about 3.8%.
TMEM16A inh = mouse TMEM16A channel inhibition, primary screen | normalized B-score (activity score, 25-100; higher = stronger inhibition) at 10 µM | 310,000 compounds, 1.2% hits | Q8BHY3 | HEK293 TMEM16A/YFP iodide influx fluorescence, ionomycin;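 active means ratio plate-corrected score three or more library SD toward inhibition, starting fluorescence score within five deviations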;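 further: score derived from kinetic fluorescence span divided by baseline fluorescence per well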
Beta cell apopt = beta cell apoptosis inhibition. protection from apoptosis, % (concentration not given with the values). 300,000 compounds, 0.8% hits. INS-1E cytokine-induced death, ATP luminescence, 48 h; percent of positive-control rescue, neutral wells zero;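 active means Every replicate reaches about 75%, or at least half do and their mean reaches it too, limit read from the data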;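 further: 0% = cytokine-treated negative control wells and 100% = positive control rescue; higher means more ATP so stronger rescue from cytokine killing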
MC4R barr agon = human MC4R agonism via beta-arrestin; P32245; U2OS MC4R beta-arrestin complementation, luminescence; percent of melanotan II response, DMSO zero; activation, % at 8.9 µM; 360,000 compounds, 0.98% hits;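 active means activation above a per-plate cutoff, the mean activation of sample wells on that plate plus 3 SD, cut at about 8% in these data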
MC4R antag cAMP = antagonists of human melanocortin 4 receptor (MC4R) | P32245 | MC4R-expressing cells, MTII-stimulated cAMP, LANCE TR-FRET | inhibition, % at 6.5 µM | 360,000 compounds, 0.48% hits | AID 540295;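 active means inhibition above its plate's cutoff, the mean of tested wells on that plate plus 3 SD, cut at about 29% in these data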;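 further: 0% = Melanotan II alone and 100% = Melanotan II plus saturating MCL0020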
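Material – human MC4R-expressing U2OS cells · Repeats – no replicates · Detection – TR-FRET with Eu-cAMP and labeled anti-cAMP, 671 nm · Times – compound 30 min, challenge 1 h, detection 1 h · Compound – single nominal compound dose of 6.5 µM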
TMEM16A act = activators or potentiators of mouse TMEM16A chloride channel | 340,000 compounds, 0.3% hits | Q8BHY3 | AID 623877 | HEK293 TMEM16A/YFP-H148Q/I152L, iodide quench fluorescence; hits give low values | B-score at 10 µM;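 active means fluorescence-ratio B-score plate-corrected deviation score at least 3 library SD below zero, with starting fluorescence score within 5 deviations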;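 further: channel opened by trigger with iodide after compound preincubation; score built on the fluorescence ratio of max minus min over baseline; more negative score means more quench and so TMEM16A activation or potentiation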
CSC inhib = blocks cancer stem cells | inhibition, % at 7.5 µM | cancer stem cell-like cells viability, luminescence | 300,000 compounds, 1.1% hits | AID 2717; in the data active means inhibition above about 75%; tested in HMLE shEcad cells
* = called active by the depositor; i = inactive; nt = no result given.

SMILES	TMEM16A inh	Beta cell apopt	MC4R barr agon	MC4R antag cAMP	TMEM16A act	CSC inhib
CN(C)CCNC(=O)COc1ccc(C23CC4CC(CC(C4)C2)C3)cc1	i	13	2	-4	i	82*
COC(=O)C1=C(C)N(Cc2ccccc2)C(=NCc2cccc(C(F)(F)F)c2)N[C@H]1c1cccc(C(F)(F)F)c1	nt	99*	21*	8	i	nt
Cc1ccc(F)cc1-c1cc(C(=O)NCc2cc(C(F)(F)F)cc(C(F)(F)F)c2)[nH]n1	nt	nt	7	5	nt	nt
C=CCOc1ccccc1CN(C(=O)CCl)c1ccc2c(c1)OCO2	i	10	15*	9	i	-8
COc1ccccc1-c1cn[nH]c1-c1ccc(OCc2ccccc2F)cc1O	i	8	8	4	i	93*
Cc1nn(-c2cc(C(F)(F)F)ccc2Cl)c2nc(C(Cl)(Cl)Cl)[nH]c(=O)c12	100*	21	-1	9	i	56
COc1ccc(/C=C/C(=O)NC(=S)NCCc2ccc(OC)c(OC)c2)cc1	i	20	17*	-9	i	23
Cc1cccc(NC(=O)CSCC(=O)Nc2cc(Cl)ccc2N2CCN(C)CC2)c1	i	-4	-2	5	i	-3
COc1ccc(CN(C)CC(=O)Nc2ccc(N3CCOCC3)cc2)cc1OC	i	2	-2	1	i	-2
Cc1nnc(NC(=O)c2oc3ccccc3c2C)s1	i	1	-2	-6	i	-5
O=C(N/N=C/c1ccc([N+](=O)[O-])s1)C(O)c1ccccc1 (stereo unspecified)	i	94*	-2	-7	i	3
O=C(Cc1ccccc1)NN1C(=O)C2C3C=CC(C3)C2C1=O (stereo unspecified)	i	-5	-1	3	-38*	-23
Cc1ccccc1C(=O)NNC(=S)NC(=O)c1ccc(Cl)cc1Cl	100*	nt	-4	-1	i	nt
C=C(C)COc1ccc(-c2[nH]ncc2-c2ccccc2)c(O)c1	i	0	4	2	i	-13
Cc1[nH]c2ccccc2c1C(=O)CSC(=S)N1CCCCC1	i	-2	-1	-8	-12*	-8
Nc1[nH]n(-c2ccccc2)c(=O)c1N=Nc1ccc2c(c1)OCCO2	i	-3	0	-7	i	8
S=C1NC2(CCCCC2)NN1c1ccccc1	i	-2	-6	-6	-5*	-9
COc1ccccc1-n1c(=O)c(C#N)c(-c2ccc([N+](=O)[O-])cc2)c2cc(C(=O)c3cc(F)ccc3O)cnc21	i	12	-2	2	i	-2
Cc1ccccc1-n1nc2c(c1NC(=O)c1cc3ccccc3oc1=O)CS(=O)C2 (stereo unspecified)	i	-6	-1	-14	i	-13
CC(C)(C)C1CCc2onc(C(=O)NC3CCCC3)c2C1 (stereo unspecified)	i	1	4	-1	i	18
C/C(=N\NC(N)=S)c1ccccc1	i	-7	-2	1	i	-5
COc1cccc(CN2CCc3ccc(NC(=O)CCc4ccc(C)cc4)cc3C2)c1O	25*	nt	4	13	i	nt
CC1(C)CC(=O)C=C(c2ccccc2-c2ccc(S(C)(=O)=O)cc2)C1=O	nt	nt	-1	3	nt	nt
COc1ccc(-c2n(Cc3ccccc3)c3ccccc3[n+]2Cc2ccccc2)cc1	25*	113*	-1	26	i	25
Cc1c(C(=O)Nc2ccc(S(=O)(=O)Nc3ncccn3)cc2)oc2ccccc12	nt	-4	-2	16	i	-17
SMILES	TMEM16A inh	Beta cell apopt	MC4R barr agon	MC4R antag cAMP	TMEM16A act	CSC inhib
CCCn1c2c(c(=N)c3c1CCC3)CCCC2	i	22	2	-1	i	-9
COc1ccc(C(=O)Nc2ccc(NC(=O)c3cccs3)c(OC)c2)cc1Cl	i	-4	0	6	i	4
CC(=O)/C=C1\N(C)c2ccc(C)cc2C1(C)C	i	99*	-1	-5	i	-7
CCOC(=O)N1CCN(c2ccnc3cc(Cl)ccc23)CC1	i	1	4	4	i	-1
COc1ccc(-c2csc(NC(=S)NC(=O)/C=C/c3ccco3)n2)cc1OC	i	29	9.1*	-20	i	79*
O=S(=O)(Nc1nc2ccccc2nc1NCc1ccco1)c1ccc(Cl)cc1	i	4	0	0	i	nt
Cc1cc(NC(=O)c2cccc(S(=O)(=O)N3CCCCC3)c2)no1	i	-2	-3	-5	i	-3
Cc1ccc(-n2[nH]c(C)c(C=Nc3ccc4[nH]c(=O)[nH]c4c3)c2=O)cc1C	i	43	16*	7	i	21
COC(=O)c1c(NC(=O)c2ccco2)sc(C)c1C	i	-3	6	14	i	7
O=c1[nH]c2ccccc2c2ccc(Cl)cc12	nt	nt	8.5*	-6	i	nt
CC1=NN(c2ccc(C)cc2)C(=O)/C1=C\C=C\c1ccccc1	i	9	2	-2	i	78*
c1ccc(-c2nnc3nc(N4CCCCC4)nc(N4CCCCC4)n23)cc1	nt	nt	-4	5	i	nt
Cc1ccc(O)c(N=Nc2nccs2)c1	nt	89*	-1	-6	i	1
O=[N+]([O-])c1ccc(/C=N/Nc2ccnc3cc(Cl)ccc23)o1	i	107*	-3	-8	i	15
CN1/C(=C\C=N\NC(=O)c2cccnc2)C(C)(C)c2ccccc21	i	37	-2	-9	i	-18
Cc1nnc(SCC(=O)NCCC2=CCCCC2)[nH]c1=O	nt	-2	-2	5	i	-9
COc1ccc(NC(=O)C(OC(=O)Cn2cnc3c2c(=O)n(C)c(=O)n3C)c2ccccc2)cc1Cl (stereo unspecified)	nt	nt	-1	11	i	nt
COc1cc2sc(-c3ccccc3OC)c(-c3ccc(OCCN4CCCCC4)cc3)c2cc1OC	nt	124*	0	6	i	104*
CN1CCN(C(=O)c2cccc(S(=O)(=O)N3CCCC3)c2)CC1	nt	-4	-3	1	i	nt
